The target of experiment [1] is T1, Muscarinic acetylcholine receptor M2 (Homo sapiens) (UniProt P08172).
T1 sequence (whole entry): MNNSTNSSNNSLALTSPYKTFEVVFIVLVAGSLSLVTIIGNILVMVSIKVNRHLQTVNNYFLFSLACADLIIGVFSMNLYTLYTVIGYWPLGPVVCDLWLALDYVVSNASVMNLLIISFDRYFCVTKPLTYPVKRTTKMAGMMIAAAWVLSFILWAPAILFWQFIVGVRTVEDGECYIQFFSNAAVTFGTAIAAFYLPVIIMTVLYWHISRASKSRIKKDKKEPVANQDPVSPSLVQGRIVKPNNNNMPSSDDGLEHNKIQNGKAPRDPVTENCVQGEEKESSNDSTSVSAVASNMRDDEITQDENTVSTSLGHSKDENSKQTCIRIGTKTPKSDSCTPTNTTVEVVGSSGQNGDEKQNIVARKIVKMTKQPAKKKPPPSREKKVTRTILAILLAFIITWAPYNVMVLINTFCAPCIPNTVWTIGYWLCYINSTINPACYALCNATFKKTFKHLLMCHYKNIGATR
Put plainly: Binding affinity at the NMS liganded human muscarinic acetylcholine receptor M2 was estimated as log affinity (log1/M). In outline: (§1)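 Equilibrium runs were ≥2 h with 2 × 10⁻⁴ M GTP and 0.1–0.7 nM ³H-NMS. Nonspecific binding was defined with 10⁻⁶ M QNB, and bound ligand was filtered and counted. Log affinities came from semiquantitative plus off-rate, quantitative equilibrium, or nonequilibrium assays, fitted by nonlinear least squares to the allosteric ternary complex model.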

Experiment [2] concerns the target T1, Muscarinic acetylcholine receptor M2 (Homo sapiens). Put plainly: Cooperativity with NMS at human muscarinic acetylcholine receptor M2. The essentials: (§2)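 Equilibrium ³H-NMS binding in CHO membranes expressing human m1–m5 receptors was measured with and without ACh, alone and with three agent concentrations. Data were converted to affinity ratios, meaning apparent primary-ligand affinity with agent divided by affinity without it.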

The target in experiment [3] is Muscarinic acetylcholine receptor M3 (Homo sapiens) (UniProt P20309). Put plainly: Binding affinity at the unliganded human muscarinic acetylcholine receptor M3 was estimated as log affinity (log1/M). In outline: as §1
Chain of Muscarinic acetylcholine receptor M3 (Homo sapiens) (P20309 whole entry, looked up): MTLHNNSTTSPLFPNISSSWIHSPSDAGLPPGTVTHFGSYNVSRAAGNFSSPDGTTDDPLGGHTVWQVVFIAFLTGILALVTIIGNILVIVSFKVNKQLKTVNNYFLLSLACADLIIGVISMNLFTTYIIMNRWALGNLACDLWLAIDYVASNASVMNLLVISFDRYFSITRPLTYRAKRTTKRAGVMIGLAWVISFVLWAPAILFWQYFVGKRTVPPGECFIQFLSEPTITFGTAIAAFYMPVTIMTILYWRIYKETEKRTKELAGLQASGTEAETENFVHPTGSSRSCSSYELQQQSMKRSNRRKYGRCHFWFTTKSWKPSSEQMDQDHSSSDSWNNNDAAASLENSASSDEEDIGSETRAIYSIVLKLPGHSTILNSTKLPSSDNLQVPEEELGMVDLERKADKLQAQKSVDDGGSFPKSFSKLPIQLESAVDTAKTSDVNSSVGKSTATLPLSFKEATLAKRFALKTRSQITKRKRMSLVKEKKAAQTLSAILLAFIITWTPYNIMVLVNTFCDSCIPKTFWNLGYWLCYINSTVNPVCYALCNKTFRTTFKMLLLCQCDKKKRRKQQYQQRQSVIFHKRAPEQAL
Experiment [4] addresses T2, Muscarinic acetylcholine receptor M1 (Homo sapiens) (UniProt P11229).
T2 sequence (whole entry): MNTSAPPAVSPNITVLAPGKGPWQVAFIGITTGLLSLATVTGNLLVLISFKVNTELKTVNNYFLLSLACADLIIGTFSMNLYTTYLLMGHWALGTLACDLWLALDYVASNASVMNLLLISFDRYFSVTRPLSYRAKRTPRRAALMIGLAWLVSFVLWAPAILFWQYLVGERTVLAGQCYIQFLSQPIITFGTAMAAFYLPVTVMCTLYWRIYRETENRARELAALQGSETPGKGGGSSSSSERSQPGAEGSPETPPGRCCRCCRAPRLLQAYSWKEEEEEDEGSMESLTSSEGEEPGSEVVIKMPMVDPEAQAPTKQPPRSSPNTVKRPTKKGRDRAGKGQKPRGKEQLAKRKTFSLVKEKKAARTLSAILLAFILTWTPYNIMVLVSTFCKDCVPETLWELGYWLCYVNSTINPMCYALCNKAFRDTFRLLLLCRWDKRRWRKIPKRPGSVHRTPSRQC
In words: Binding affinity at the unliganded human muscarinic acetylcholine receptor M1 was estimated as log affinity (log1/M). In outline: as §1

For experiment [5], the target named is T1, Muscarinic acetylcholine receptor M2 (Homo sapiens). In words: Cooperativity with acetylcholine at human muscarinic acetylcholine receptor M2. In outline:
as §2

In experiment [6] the target is T3, Muscarinic acetylcholine receptor M4 (Homo sapiens) (UniProt P08173).
T3 sequence (whole entry): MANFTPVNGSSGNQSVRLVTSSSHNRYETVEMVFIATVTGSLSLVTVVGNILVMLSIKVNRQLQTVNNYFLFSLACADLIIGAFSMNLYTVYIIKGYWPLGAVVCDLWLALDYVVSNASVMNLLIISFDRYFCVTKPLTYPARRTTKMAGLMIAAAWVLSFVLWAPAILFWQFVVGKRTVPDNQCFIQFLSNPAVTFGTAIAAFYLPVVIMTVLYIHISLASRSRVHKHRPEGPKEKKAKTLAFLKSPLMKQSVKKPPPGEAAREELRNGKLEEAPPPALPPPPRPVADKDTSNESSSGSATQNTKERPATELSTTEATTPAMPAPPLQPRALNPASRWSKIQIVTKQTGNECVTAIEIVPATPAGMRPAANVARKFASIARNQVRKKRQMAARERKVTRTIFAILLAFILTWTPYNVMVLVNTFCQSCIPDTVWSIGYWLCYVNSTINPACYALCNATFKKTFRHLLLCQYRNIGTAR
Put plainly: Cooperativity with NMS at human muscarinic acetylcholine receptor M4. The essentials: as §2

The target of experiment [7] is T3, Muscarinic acetylcholine receptor M4 (Homo sapiens). Put plainly: Binding affinity at the NMS liganded human muscarinic acetylcholine receptor M4 was estimated as log affinity (log1/M). The essentials: as §1
The target of experiment [8] is T4, Muscarinic acetylcholine receptor M5 (Homo sapiens) (UniProt P08912).
T4 sequence (whole entry): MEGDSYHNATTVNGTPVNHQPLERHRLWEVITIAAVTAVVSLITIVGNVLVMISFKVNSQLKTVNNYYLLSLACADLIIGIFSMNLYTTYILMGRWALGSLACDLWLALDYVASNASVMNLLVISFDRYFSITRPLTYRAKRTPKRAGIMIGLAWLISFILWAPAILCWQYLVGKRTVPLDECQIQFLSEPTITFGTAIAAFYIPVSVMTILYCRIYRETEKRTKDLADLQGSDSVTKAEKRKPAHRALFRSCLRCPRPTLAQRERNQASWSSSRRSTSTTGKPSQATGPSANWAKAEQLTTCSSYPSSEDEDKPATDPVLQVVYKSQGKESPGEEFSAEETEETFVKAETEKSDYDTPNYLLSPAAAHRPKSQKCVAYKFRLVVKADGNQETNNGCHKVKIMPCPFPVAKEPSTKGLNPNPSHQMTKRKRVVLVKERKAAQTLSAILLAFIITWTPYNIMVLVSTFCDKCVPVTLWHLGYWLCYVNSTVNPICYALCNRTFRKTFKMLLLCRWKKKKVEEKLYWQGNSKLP
In words: Cooperativity with NMS at Muscarinic acetylcholine receptor M5. In outline:
as §2

Experiment [9] concerns the target T4, Muscarinic acetylcholine receptor M5 (Homo sapiens). In words: Binding affinity at the NMS liganded human muscarinic acetylcholine receptor M5 was estimated as log affinity (log1/M). The essentials:
as §1

The target of experiment [10] is T2, Muscarinic acetylcholine receptor M1 (Homo sapiens). In words: Cooperativity with acetylcholine at human muscarinic acetylcholine receptor M1. The essentials: as §2
The target is the same in experiment [11]. In words: Binding affinity at the NMS liganded human muscarinic acetylcholine receptor M1 was estimated as log affinity (log1/M). In outline: as §1
The target in experiment [12] is T4, Muscarinic acetylcholine receptor M5 (Homo sapiens). Put plainly: Binding affinity at the unliganded Muscarinic acetylcholine receptor M5 was estimated as log affinity (log1/M). The essentials: as §1
In experiment [13] the target is T3, Muscarinic acetylcholine receptor M4 (Homo sapiens). Put plainly: Cooperativity with acetylcholine at human muscarinic acetylcholine receptor M4. In outline: as §2
The target in experiment [14] is Muscarinic acetylcholine receptor M3 (Homo sapiens) (UniProt P20309). Put plainly: Cooperativity with acetylcholine at human muscarinic acetylcholine receptor M3. In outline: as §2
Experiment [15] addresses T4, Muscarinic acetylcholine receptor M5 (Homo sapiens). In words: Cooperativity with acetylcholine at Muscarinic acetylcholine receptor M5. In outline: as §2
In experiment [16] the target is Muscarinic acetylcholine receptor M3 (Homo sapiens) (UniProt P20309). In words: Binding affinity at the NMS liganded human muscarinic acetylcholine receptor M3 was estimated as log affinity (log1/M). The essentials:
as §1

For experiment [17] the target is unchanged. Put plainly: Cooperativity with NMS at human muscarinic acetylcholine receptor M3. In outline:
as §2

In experiment [18] the target is T1, Muscarinic acetylcholine receptor M2 (Homo sapiens). Put plainly: Binding affinity at the unliganded human muscarinic acetylcholine receptor M2 was estimated as log affinity (log1/M). The essentials:
as §1

For experiment [19], the target named is T3, Muscarinic acetylcholine receptor M4 (Homo sapiens). Put plainly: Binding affinity at the unliganded human muscarinic acetylcholine receptor M4 was estimated as log affinity (log1/M). In outline: as §1
In experiment [20] the target is T2, Muscarinic acetylcholine receptor M1 (Homo sapiens). In words: Cooperativity with NMS at human muscarinic acetylcholine receptor M1. The essentials:
as §2

We go through 1 compound from ChEMBL document CHEMBL1132569.

As to `COc1cc2c(cc1OC)[C@@]13CC[N+]4(CCl)CC5=CCO[C@H]6CC(=O)N2[C@H]1[C@H]6[C@H]5C[C@@H]34` (stereo not given in full), the Affinity is 4.4 in experiment [1]; 3.7 in experiment [3]; 4.4 in [4]; 4.3 in experiment [7]; 3.3 in [9]; 4.1 in [11]. Further, the Affinity was 3.7 in [12], 3.3 in [16], 4.2 in experiment [18] and 4.3 in experiment [19]. For the same compound, the Cooperativity in experiment [2] is 2; in experiment [5], below 0.2; in [6] it was 1.19; in experiment [8] it was 0.2; in experiment [10], 0.2; in [13] it was 1.19. Further, the Cooperativity in experiment [14] was above 0.2; in experiment [15] it was below 0.2; in experiment [17] it was 0.2; in experiment [20], 0.2.
